Measured values taken from PMC3254186 (Frontiers in Pharmacology, 2011).

Columns and labels:
Assay type in all cases: cell-based
Kir3.1/3.2 (GIRK) [1] = target: T1, Kir3.1/3.2 (GIRK) (Homo sapiens, UniProt P48051+P48549); experiment: Tl+ flux assay, mGluR8-activated GIRK in HEK-293 cells; conditions: from Tl+ flux IC50 values
T1 sequence (P48549 1-501): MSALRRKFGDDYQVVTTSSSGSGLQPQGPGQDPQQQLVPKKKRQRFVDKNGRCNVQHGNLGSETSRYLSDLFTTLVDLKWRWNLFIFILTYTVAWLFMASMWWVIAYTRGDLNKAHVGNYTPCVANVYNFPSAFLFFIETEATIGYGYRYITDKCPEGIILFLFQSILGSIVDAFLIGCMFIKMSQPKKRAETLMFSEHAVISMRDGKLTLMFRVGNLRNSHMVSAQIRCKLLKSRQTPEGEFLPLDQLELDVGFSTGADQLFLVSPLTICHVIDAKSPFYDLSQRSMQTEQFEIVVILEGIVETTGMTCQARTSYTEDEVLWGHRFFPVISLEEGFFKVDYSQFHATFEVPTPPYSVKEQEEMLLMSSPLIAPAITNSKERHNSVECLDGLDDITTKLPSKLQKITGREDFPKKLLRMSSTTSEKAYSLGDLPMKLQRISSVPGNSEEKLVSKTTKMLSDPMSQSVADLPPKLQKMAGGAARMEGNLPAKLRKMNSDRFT
T1 sequence (P48051 1-423): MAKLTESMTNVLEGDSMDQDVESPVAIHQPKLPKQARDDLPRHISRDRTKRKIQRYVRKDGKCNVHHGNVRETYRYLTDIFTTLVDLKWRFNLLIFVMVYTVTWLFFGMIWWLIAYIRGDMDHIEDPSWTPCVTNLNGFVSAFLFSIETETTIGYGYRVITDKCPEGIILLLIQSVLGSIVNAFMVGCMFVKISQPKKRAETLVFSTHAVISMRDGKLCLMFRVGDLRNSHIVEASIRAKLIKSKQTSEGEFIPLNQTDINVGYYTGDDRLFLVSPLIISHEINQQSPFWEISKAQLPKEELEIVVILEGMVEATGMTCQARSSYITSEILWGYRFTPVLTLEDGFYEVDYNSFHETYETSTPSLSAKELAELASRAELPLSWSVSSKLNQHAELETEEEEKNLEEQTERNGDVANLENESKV
Procedure, shortened: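 mGluR8/GIRK/HEK monoclonal cells stably expressing Kir3.1/3.2, M4 receptor and rat mGlu8a, loaded with FluoZin-2. Test compound pre-incubated 20 min (1:3 serial dilutions from 10 mM DMSO stock). Tl+ buffer (12 mM Tl2SO4, pH 7.3) added with glutamate at EC80, set daily from an 11-point curve. Imaged at 1 Hz (ex 470, em 540 nm), 20–23°C. Slope taken 5–15 s post-addition, vehicle-corrected. CRC n = 3. Selectivity taken from the Tl+ flux IC50 values for GIRK and Kir1.1-S44D.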

Kir2.1 = target: T2, Kir2.1 (Homo sapiens, UniProt P63252); experiment: Two-electrode voltage clamp in Xenopus oocytes, Kir2.1
T2 sequence (P63252 1-427): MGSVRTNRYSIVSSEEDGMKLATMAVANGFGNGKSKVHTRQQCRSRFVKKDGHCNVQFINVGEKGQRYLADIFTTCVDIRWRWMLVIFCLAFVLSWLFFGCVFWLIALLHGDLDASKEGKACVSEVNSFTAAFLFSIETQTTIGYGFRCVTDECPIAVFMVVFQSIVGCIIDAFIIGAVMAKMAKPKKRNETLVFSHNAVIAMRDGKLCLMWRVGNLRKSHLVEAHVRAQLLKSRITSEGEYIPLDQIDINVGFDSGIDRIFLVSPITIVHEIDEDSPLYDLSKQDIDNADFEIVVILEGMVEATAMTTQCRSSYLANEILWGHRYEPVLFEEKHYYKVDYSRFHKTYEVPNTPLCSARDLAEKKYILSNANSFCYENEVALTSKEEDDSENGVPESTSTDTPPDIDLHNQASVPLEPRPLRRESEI
Procedure, shortened: (§1)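 Stage V–VI Xenopus oocytes were defolliculated with 1 mg/mL collagenase and injected with 0.5–10 ng cRNA. They were kept at 16°C in modified L-15 for 24–72 h. Two-electrode voltage clamp at 20–23°C: held at −75 mV and stepped to −120 mV for 200 ms every 5 s, with current at −120 mV tracked over time. Test compound (50 μM) was perfused, then 2 mM Ba2+. Time constant of inhibition derived.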

Kir1.1 = experiment: Whole-cell patch clamp, Kir1.1; conditions: 20 μM, n = 5
Kir7.1 = target: T3, Kir7.1 (Homo sapiens, UniProt O60928); experiment: Two-electrode voltage clamp in Xenopus oocytes, Kir7.1
T3 sequence (O60928 1-360): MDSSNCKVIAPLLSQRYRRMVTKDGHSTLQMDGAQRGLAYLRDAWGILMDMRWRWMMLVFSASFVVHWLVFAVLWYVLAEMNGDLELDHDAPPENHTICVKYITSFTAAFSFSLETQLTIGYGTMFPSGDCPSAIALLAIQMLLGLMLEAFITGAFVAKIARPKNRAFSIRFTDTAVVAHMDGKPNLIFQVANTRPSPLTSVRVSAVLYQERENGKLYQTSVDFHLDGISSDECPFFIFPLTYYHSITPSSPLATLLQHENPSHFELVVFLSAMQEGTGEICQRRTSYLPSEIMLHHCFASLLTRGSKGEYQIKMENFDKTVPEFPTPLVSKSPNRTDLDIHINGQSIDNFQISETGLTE
Procedure, shortened: as §1

Kir3.1/3.2 = target: T4, Kir3.1/3.2 (Homo sapiens, UniProt P48051+P48549); experiment: Two-electrode voltage clamp in Xenopus oocytes, Kir3.1/3.2
T4 sequence (P48549 1-501): T1 sequence (P48549 1-501)
T4 sequence (P48051 1-423): T1 sequence (P48051 1-423)
Procedure, shortened: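 Xenopus oocytes were injected with Kir3.1/3.2 or Kir3.1/3.4 cRNA and voltage-clamped with two electrodes at 20–23°C, with current at −80 mV followed over time. The bath was switched from K+-free to 90 mM K+ to activate the channel. Test compound in 90K was applied continuously at graded concentrations, then 2 mM Ba2+ was added. A final 0K switch measured leak. Time constant derived (n = 6 at 25 μM). Percent inhibition n = 4–6.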

Kir3.1/3.2 (GIRK) [2] = target: T1, Kir3.1/3.2 (GIRK); experiment: Whole-cell patch clamp, Kir3.1/3.2 in transfected HEK-293 cells
Procedure, shortened: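 HEK-293 cells were transiently co-transfected with channel plus an EGFP marker (Lipofectamine). Pipette: 135 mM KCl, 2 mM MgCl2, 1 mM EGTA, 10 mM HEPES, 2 mM Na2ATP, pH 7.3. Bath: 135 mM NaCl, 5 mM KCl, pH 7.4; some runs used 50 mM KCl. Held at −75 mV and ramped −120 to 120 mV every 5 s, at 20–23°C. Test compound was bath-applied for 2–10 min, then 2 mM BaCl2. CRC n = 4–7. τ taken from the time course.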

Cc1ccc(OCC(O)Cn2c(=N)n(Cc3ccccc3)c3ccccc32)cc1 (stereo not drawn) [Compound 1, 1-(3-benzyl-2-imino-2,3-dihydro-1H-benzo[d]imidazol-1-yl)-3-(p-tolyloxy)propan-2-ol]
selectivity for GIRK over Kir1.1 (Kir3.1/3.2 (GIRK) [1]): 10 fold
time constant (τ) of Kir2.1 inhibition (Kir2.1; TEVC oocytes, 50 μM, n = 4): 735 ± 85 s
inhibition at 50 µM (Kir2.1; read-out: inhibition of Kir2.1): 30.2 ± 9.4%
inhibition of Kir1.1 (Kir1.1): 49.5 ± 0.03%
time constant of Kir7.1 inhibition (Kir7.1; TEVC oocytes, 50 μM, n = 8): 38 ± 6 s
inhibition at 50 µM (Kir7.1; read-out: inhibition of Kir7.1): 66 ± 6%
IC50 (Kir3.1/3.2): ~10 µM
time constant (τ) for inhibition of Kir3.1/3.2 currents (Kir3.1/3.2; TEVC oocytes, 25 μM, mean ± SEM, n = 6): 28 ± 4 s
inhibition at 10 µM (Kir3.1/3.2; read-out: inhibition of GIRK current (Kir3.1/3.2)): ~50%
IC50 (Kir3.1/3.2 (GIRK) [2]): 1.3 µM
inhibition of GIRK (Kir3.1/3.2 (GIRK) [2]; whole-cell patch clamp, HEK-293, 30 μM bath application): near complete inhibition
time constant of inhibition of Kir3.1/3.2 (Kir3.1/3.2 (GIRK) [2]; whole-cell patch clamp, HEK-293, 30 μM, mean ± SEM, n = 5): 16 ± 1 s
